In ChEMBL document CHEMBL1782009, “Synthesis and characterization of new types of halogenated and alkylated imidazolidineiminothiones and a comparative study of their antitumor, antibacterial, and antifungal activities” (Eur J Med Chem, 2011):
Values after ≈ are worked out from the molar mass of the structure shown.

Legend:
HEp-2 [1] = assay: Cytotoxicity against human Hep2 cells assessed as surviving fraction at 12.5 ug/ml after 48 hrs by SRB assay relative to control; type: functional
Procedure, shortened: (§1)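 SRB assay per Skehan: compounds at 5.0, 12.5, 25 and 50 were added to cell monolayers in triplicate wells per dose for 48 h at 37 °C, 5% CO2. Cells were then fixed and stained with SRB, excess stain was removed with acetic acid, and bound dye was recovered in Tris EDTA. Surviving fraction was plotted against concentration, and IC50 was read from the dose–response curves.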

HepG2 [2] = assay: Cytotoxicity against human HepG2 cells assessed as surviving fraction at 5 ug/ml after 48 hrs by SRB assay relative to control; type: functional; procedure, shortened: as §1
MCF7 [3] = assay: Cytotoxicity against human MCF7 cells assessed as surviving fraction at 12.5 ug/ml after 48 hrs by SRB assay relative to control; type: functional; procedure, shortened: as §1
HeLa [4] = assay: Cytotoxicity against human HeLa cells after 48 hrs by SRB assay; type: functional, cell-based; procedure, shortened: as §1
HCT-116 [5] = assay: Cytotoxicity against human HCT116 cells after 48 hrs by SRB assay; type: functional, cell-based; details: HCT-116, 48 h; procedure, shortened: as §1
Escherichia coli [6] = assay: Antibacterial activity against Escherichia coli NCTC 10416 at 5 mg/ml after 24 hrs by agar disc diffusion method; type: functional; details: NCTC 10416, 24 h, read-out: DIZ
Procedure, shortened: (§2)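 Agar well-diffusion using 1 cm wells, each loaded with 100 of compound solution (5 mg/mL in DMF). Bacteria were maintained on nutrient agar and plated as a standard suspension. Plates were incubated 24 h at 35 °C, and inhibition zone diameters were measured.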

Candida albicans [7] = assay: Antifungal activity against Candida albicans IMRU 3669 at 5 mg/ml by agar disc diffusion method; type: functional; details: read-out: DIZ
HeLa [8] = assay: Cytotoxicity against human HeLa cells assessed as surviving fraction at 50 ug/ml after 48 hrs by SRB assay relative to control; type: functional; procedure, shortened: as §1
HepG2 [9] = assay: Cytotoxicity against human HepG2 cells after 48 hrs by SRB assay; type: functional, cell-based; details: HepG2, 48 h; procedure, shortened: as §1
HCT-116 [10] = assay: Cytotoxicity against human HCT116 cells assessed as surviving fraction at 25 ug/ml after 48 hrs by SRB assay relative to control; type: functional; procedure, shortened: as §1
HEp-2 [11] = assay: Cytotoxicity against human Hep2 cells assessed as surviving fraction at 5 ug/ml after 48 hrs by SRB assay relative to control; type: functional; procedure, shortened: as §1
HCT-116 [12] = assay: Cytotoxicity against human HCT116 cells assessed as surviving fraction at 50 ug/ml after 48 hrs by SRB assay relative to control; type: functional; procedure, shortened: as §1
HepG2 [13] = assay: Cytotoxicity against human HepG2 cells assessed as surviving fraction at 50 ug/ml after 48 hrs by SRB assay relative to control; type: functional; procedure, shortened: as §1
Aspergillus flavus [14] = assay: Antifungal activity against Aspergillus flavus at 5 mg/ml by agar disc diffusion method; type: functional; details: read-out: DIZ
HepG2 [15] = assay: Cytotoxicity against human HepG2 cells assessed as surviving fraction at 12.5 ug/ml after 48 hrs by SRB assay relative to control; type: functional; procedure, shortened: as §1
HEp-2 [16] = assay: Cytotoxicity against human Hep2 cells assessed as surviving fraction at 25 ug/ml after 48 hrs by SRB assay relative to control; type: functional; procedure, shortened: as §1
Micrococcus luteus [17] = assay: Antibacterial activity against Sarcina lutea ATCC 934 at 5 mg/ml after 24 hrs by agar disc diffusion method; type: functional; details: ATCC 934, 24 h, read-out: DIZ; procedure, shortened: as §2
Bacillus subtilis [18] = assay: Antibacterial activity against Bacillus subtilis NCTC 1040 at 5 mg/ml after 24 hrs by agar disc diffusion method; type: functional; details: NCTC 1040, 24 h, read-out: DIZ; procedure, shortened: as §2
HepG2 [19] = assay: Cytotoxicity against human HepG2 cells assessed as surviving fraction at 25 ug/ml after 48 hrs by SRB assay relative to control; type: functional; procedure, shortened: as §1
HEp-2 [20] = assay: Cytotoxicity against human Hep2 cells assessed as surviving fraction at 50 ug/ml after 48 hrs by SRB assay relative to control; type: functional; procedure, shortened: as §1
MCF7 [21] = assay: Cytotoxicity against human MCF7 cells assessed as surviving fraction at 25 ug/ml after 48 hrs by SRB assay relative to control; type: functional; procedure, shortened: as §1
MCF7 [22] = assay: Cytotoxicity against human MCF7 cells after 48 hrs by SRB assay; type: functional, cell-based; details: MCF7, 48 h; procedure, shortened: as §1
[23] = Antitumor activity against mouse EAC cells assessed as inhibition of cell viability at 100 ug/ml by Trypan blue assay; type: functional; details: Ehrlich
Procedure, shortened: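 EAC cells were taken by needle aspiration of ascitic fluid from preinoculated mice and diluted 1:10 in saline. Then 0.1 mL of cell suspension, 0.8 mL RPMI 1640 and 0.1 mL compound were incubated 2 h at 37 °C. Dead cells were counted by trypan blue exclusion, and % non-viable = non-viable/total cells × 100.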

HCT-116 [24] = assay: Cytotoxicity against human HCT116 cells assessed as surviving fraction at 12.5 ug/ml after 48 hrs by SRB assay relative to control; type: functional; procedure, shortened: as §1
HEp-2 [25] = assay: Cytotoxicity against human Hep2 cells after 48 hrs by SRB assay; type: functional, cell-based; details: HEp-2, 48 h; procedure, shortened: as §1
HeLa [26] = assay: Cytotoxicity against human HeLa cells assessed as surviving fraction at 5 ug/ml after 48 hrs by SRB assay relative to control; type: functional; procedure, shortened: as §1
Staphylococcus aureus [27] = assay: Antibacterial activity against Staphylococcus aureus NCTC 7447 at 5 mg/ml after 24 hrs by agar disc diffusion method; type: functional; details: NCTC 7447, 24 h, read-out: DIZ; procedure, shortened: as §2
HCT-116 [28] = assay: Cytotoxicity against human HCT116 cells assessed as surviving fraction at 5 ug/ml after 48 hrs by SRB assay relative to control; type: functional; procedure, shortened: as §1
HeLa [29] = assay: Cytotoxicity against human HeLa cells assessed as surviving fraction at 12.5 ug/ml after 48 hrs by SRB assay relative to control; type: functional; procedure, shortened: as §1
MCF7 [30] = assay: Cytotoxicity against human MCF7 cells assessed as surviving fraction at 50 ug/ml after 48 hrs by SRB assay relative to control; type: functional; procedure, shortened: as §1
MCF7 [31] = assay: Cytotoxicity against human MCF7 cells assessed as surviving fraction at 5 ug/ml after 48 hrs by SRB assay relative to control; type: functional; procedure, shortened: as §1
HeLa [32] = assay: Cytotoxicity against human HeLa cells assessed as surviving fraction at 25 ug/ml after 48 hrs by SRB assay relative to control; type: functional; procedure, shortened: as §1
Bacillus subtilis [33] = assay: Antibacterial activity against Bacillus subtilis NCTC 1040 by macrotube dilution method; type: functional
Procedure, shortened: (§3)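 Macrotube twofold dilution following CLSI guidelines, with 15 tubes per organism. Tube 1 held 2 mg compound in 2.0 mL DMF and tubes 2–14 held 1.0 mL broth; 1.0 mL was carried serially, and tube 15 was the control. Colonies were suspended in 5.0 mL broth, then 0.2 mL was diluted into 40 mL, and 1.0 mL was added per tube. Bacteria were grown in nutrient broth at 37 °C overnight; fungi in Czapek's Dox at 30 °C for 72 h.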

Staphylococcus aureus [34] = assay: Bactericidal activity against Staphylococcus aureus NCTC 7447 by broth microtiter MIC test; type: functional
Candida albicans [35] = assay: Fungicidal activity against Candida albicans IMRU 3669 by broth microtiter MIC test; type: functional
Micrococcus luteus [36] = assay: Bactericidal activity against Sarcina lutea ATCC 934 by broth microtiter MIC test; type: functional
Staphylococcus aureus [37] = assay: Antibacterial activity against Staphylococcus aureus NCTC 7447 by macrotube dilution method; type: functional; procedure, shortened: as §3
Bacillus subtilis [38] = assay: Bactericidal activity against Bacillus subtilis NCTC 1040 by broth microtiter MIC test; type: functional
Aspergillus flavus [39] = assay: Antifungal activity against Aspergillus flavus after 72 hrs by macrotube dilution method; type: functional; procedure, shortened: as §3
Aspergillus flavus [40] = assay: Fungicidal activity against Aspergillus flavus by broth microtiter MIC test; type: functional
Micrococcus luteus [41] = assay: Antibacterial activity against Sarcina lutea ATCC 934 by macrotube dilution method; type: functional; procedure, shortened: as §3
Escherichia coli [42] = assay: Antibacterial activity against Escherichia coli NCTC 10416 by macrotube dilution method; type: functional; procedure, shortened: as §3
Escherichia coli [43] = assay: Bactericidal activity against Escherichia coli NCTC 10416 by broth microtiter MIC test; type: functional
Candida albicans [44] = assay: Antifungal activity against Candida albicans IMRU 3669 after 72 hrs by macrotube dilution method; type: functional; details: IMRU 3669, 72 h; procedure, shortened: as §3

SMILES | Activity (HEp-2 [1]) | Activity (HepG2 [2]) | Activity (MCF7 [3]) | IC50 (HeLa [4]) [µg/mL] | IC50 (HCT-116 [5]) [µg/mL] | zone of inhibition at 5000 µg/mL (Escherichia coli [6]) [mm] | zone of inhibition at 5000 µg/mL (Candida albicans [7]) [mm] | Activity (HeLa [8]) | IC50 (HepG2 [9]) [µg/mL] | Activity (HCT-116 [10]) | Activity (HEp-2 [11]) | Activity (HCT-116 [12]) | Activity (HepG2 [13]) | zone of inhibition at 5000 µg/mL (Aspergillus flavus [14]) [mm] | Activity (HepG2 [15]) | Activity (HEp-2 [16]) | zone of inhibition at 5000 µg/mL (Micrococcus luteus [17]) [mm] | zone of inhibition at 5000 µg/mL (Bacillus subtilis [18]) [mm] | inhibition at 100 µg/mL [23] [%] | zone of inhibition at 5000 µg/mL (Staphylococcus aureus [27]) [mm] | further results
N=C1C(=S)N(c2ccc(Cl)cc2)C(=O)N1Cc1ccccc1 | 0.22 | 0.45 | 0.12 | 9.68 (≈ 29.4 µM) | 4.19 (≈ 12.7 µM) | 22 | 22 | 0.33 | 4.34 (≈ 13.2 µM) | 0.16 | 0.24 | 0.28 | 0.3 | 18 | 0.22 | 0.16 | 20 | 21 | 80 | 21 | Activity (HepG2 [19]): 0.21; Activity (HEp-2 [20]): 0.28; Activity (MCF7 [21]): 0.16; IC50 (MCF7 [22]): 4.65 µg/mL (≈ 14.1 µM); Activity (HCT-116 [24]): 0.22; IC50 (HEp-2 [25]): 3.28 µg/mL (≈ 9.95 µM); Activity (HeLa [26]): 0.44; Activity (HCT-116 [28]): 0.24; Activity (HeLa [29]): 0.18; Activity (MCF7 [30]): 0.2; Activity (MCF7 [31]): 0.49; Activity (HeLa [32]): 0.29
N=C1C(=S)N(c2ccccc2)C(=O)N1Cc1ccccc1 |  |  |  |  |  | 23.5 | 24 |  |  |  |  |  |  | 17 |  |  | 20 | 21.5 | 60 | 22 | MIC (Bacillus subtilis [33]): 64.5 µg/mL (≈ 218 µM); MBC (Staphylococcus aureus [34]): 64.5 µg/mL (≈ 218 µM); MFC (Candida albicans [35]): 64.5 µg/mL (≈ 218 µM); MBC (Micrococcus luteus [36]): 32.3 µg/mL (≈ 109 µM); MIC (Staphylococcus aureus [37]): 64.5 µg/mL (≈ 218 µM); MBC (Bacillus subtilis [38]): 64.5 µg/mL (≈ 218 µM); MIC (Aspergillus flavus [39]): 250 µg/mL (≈ 846 µM); MFC (Aspergillus flavus [40]): 250 µg/mL (≈ 846 µM); MIC (Micrococcus luteus [41]): 32.3 µg/mL (≈ 109 µM); MIC (Escherichia coli [42]): 16.1 µg/mL (≈ 54.5 µM); MBC (Escherichia coli [43]): 16.1 µg/mL (≈ 54.5 µM); MIC (Candida albicans [44]): 64.5 µg/mL (≈ 218 µM)
COc1ccc(N2C(=N)C(=S)N(c3ccc(OC)cc3OC)C2=O)cc1 | 0.2 | 0.42 | 0.17 | 3.12 (≈ 8.4 µM) | 3.73 (≈ 10 µM) | 24.5 | 22 | 0.23 | 4.34 (≈ 11.7 µM) | 0.19 | 0.36 | 0.29 | 0.23 | 17 | 0.28 | 0.21 | 24 | 20 | 80 | 20 | Activity (HepG2 [19]): 0.19; Activity (HEp-2 [20]): 0.28; Activity (MCF7 [21]): 0.18; IC50 (MCF7 [22]): 3.28 µg/mL (≈ 8.83 µM); Activity (HCT-116 [24]): 0.26; IC50 (HEp-2 [25]): 3.89 µg/mL (≈ 10.5 µM); Activity (HeLa [26]): 0.21; Activity (HCT-116 [28]): 0.35; Activity (HeLa [29]): 0.16; Activity (MCF7 [30]): 0.27; Activity (MCF7 [31]): 0.25; Activity (HeLa [32]): 0.17
